Measured values published in ChEMBL document CHEMBL3526002, “Tissue distribution and identification of radioactivity components at elimination phase after oral administration of [¹⁴C]CS-1036, an α-amylase inhibitor, to rats” (Drug Metab Dispos, 2013).

Experiments:
Set-up in all cases: dose 5 mg/kg, dosed compound name [14C]CS-1036, route oral
Settings in all cases: in vivo
Plasma [1] = assay: Drug uptake in albino F344/DuCrlCrlj rat plasma assessed as ng equivalent of CS-1036 at 5 mg/kg, po after 168 hrs by liquid scintillation counting; type: ADME, organism-based
Plasma [2] = assay: Drug uptake in albino F344/DuCrlCrlj rat plasma assessed as ng equivalent of CS-1036 at 5 mg/kg, po after 72 hrs by liquid scintillation counting; type: ADME, organism-based
Pancreas [3] = assay: Drug uptake in albino F344/DuCrlCrlj rat pancreas assessed as ng equivalent of CS-1036 at 5 mg/kg, po after 168 hrs by liquid scintillation counting; type: ADME, organism-based
Aorta = assay: Drug uptake in albino F344/DuCrlCrlj rat aorta at 5 mg/kg, po after 72 hrs by liquid scintillation counting; type: ADME, organism-based
[4] = Drug uptake in albino F344/DuCrlCrlj rat eyeball assessed as ng equivalent of CS-1036 at 5 mg/kg, po after 1 hr by liquid scintillation counting; type: ADME, organism-based
Kidney [5] = assay: Drug uptake in albino F344/DuCrlCrlj rat kidney assessed as ng equivalent of CS-1036 at 5 mg/kg, po after 336 hrs by liquid scintillation counting; type: ADME, organism-based
Adrenal gland [6] = assay: Drug uptake in albino F344/DuCrlCrlj rat adrenal gland assessed as ng equivalent of CS-1036 at 5 mg/kg, po after 72 hrs by liquid scintillation counting; type: ADME, organism-based
Large intestine [7] = assay: Drug uptake in albino F344/DuCrlCrlj rat large intestine assessed as ng equivalent of CS-1036 at 5 mg/kg, po after 336 hrs by liquid scintillation counting; type: ADME, organism-based
[8] = Drug uptake in albino F344/DuCrlCrlj rat eyeball at 5 mg/kg, po after 24 hrs by liquid scintillation counting; type: ADME, organism-based
[9] = Drug uptake in albino F344/DuCrlCrlj rat bone marrow at 5 mg/kg, po after 1 hr by liquid scintillation counting; type: ADME, organism-based
Blood = assay: Drug uptake in albino F344/DuCrlCrlj rat blood assessed as ng equivalent of CS-1036 at 5 mg/kg, po after 72 hrs by liquid scintillation counting; type: ADME, organism-based
Procedure, shortened: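 Male F344/DuCrlCrlj rats (159–167 g; n = 3 per time point) received a single oral dose of [14C]CS-1036 at 5 mg/kg. Blood was taken from the abdominal aorta at 1, 4, 8, 24, 72, 168 and 336 h. Radioactivity was counted by LSC with external-standard efficiency correction. Results were converted to ng equivalent of CS-1036/ml using specific activity and sample volume, and reported as mean + S.D.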

Cerebrum [10] = assay: Drug uptake in albino F344/DuCrlCrlj rat cerebrum at 5 mg/kg, po after 4 hrs by liquid scintillation counting; type: ADME, organism-based
Procedure, shortened: (§1)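 Single oral [14C]CS-1036 at 5 mg/kg was given to male rats (159–167 g; n = 3). Cerebrum was collected after aortic bleeding at 1, 4, 8, 24, 72, 168 or 336 h, weighed, and homogenized in 2 volumes of saline. A 0.5 ml aliquot was solubilized in Soluene-350 and counted by LSC with external-standard correction. Results are in ng equivalent/g tissue from specific activity and sample weight.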

Pancreas [11] = assay: Drug uptake in albino F344/DuCrlCrlj rat pancreas at 5 mg/kg, po after 1 hr by liquid scintillation counting; type: ADME, organism-based
Liver [12] = assay: Drug uptake in albino F344/DuCrlCrlj rat liver at 5 mg/kg, po after 72 hrs by liquid scintillation counting; type: ADME, organism-based
Harderian gland [13] = assay: Drug uptake in albino F344/DuCrlCrlj rat harderian gland at 5 mg/kg, po after 8 hrs by liquid scintillation counting; type: ADME, organism-based
[14] = Drug uptake in albino F344/DuCrlCrlj rat epididymis assessed as ng equivalent of CS-1036 at 5 mg/kg, po after 8 hrs by liquid scintillation counting; type: ADME, organism-based
Kidney [15] = assay: Drug uptake in albino F344/DuCrlCrlj rat kidney assessed as ng equivalent of CS-1036 at 5 mg/kg, po after 72 hrs by liquid scintillation counting; type: ADME, organism-based
[16] = Drug uptake in albino F344/DuCrlCrlj rat urinary bladder assessed as ng equivalent of CS-1036 at 5 mg/kg, po after 336 hrs by liquid scintillation counting; type: ADME, organism-based
Liver [17] = assay: Drug uptake in albino F344/DuCrlCrlj rat liver at 5 mg/kg, po after 4 hrs by liquid scintillation counting; type: ADME, organism-based
Kidney [18] = assay: Drug uptake in albino F344/DuCrlCrlj rat kidney at 5 mg/kg, po after 72 hrs by liquid scintillation counting; type: ADME, organism-based
Pancreas [19] = assay: Drug uptake in albino F344/DuCrlCrlj rat pancreas assessed as ng equivalent of CS-1036 at 5 mg/kg, po after 8 hrs by liquid scintillation counting; type: ADME, organism-based
Small intestine = assay: Drug uptake in albino F344/DuCrlCrlj rat small intestine assessed as ng equivalent of CS-1036 at 5 mg/kg, po after 168 hrs by liquid scintillation counting; type: ADME, organism-based
Harderian gland [20] = assay: Drug uptake in albino F344/DuCrlCrlj rat harderian gland at 5 mg/kg, po after 1 hr by liquid scintillation counting; type: ADME, organism-based
Adrenal gland [21] = assay: Drug uptake in albino F344/DuCrlCrlj rat adrenal gland at 5 mg/kg, po after 168 hrs by liquid scintillation counting; type: ADME, organism-based
Heart = assay: Drug uptake in albino F344/DuCrlCrlj rat heart assessed as ng equivalent of CS-1036 at 5 mg/kg, po after 4 hrs by liquid scintillation counting; type: ADME, organism-based
Thymus = assay: Drug uptake in albino F344/DuCrlCrlj rat thymus at 5 mg/kg, po after 8 hrs by liquid scintillation counting; type: ADME, organism-based
[22] = Drug uptake in albino F344/DuCrlCrlj rat fat assessed as ng equivalent of CS-1036 at 5 mg/kg, po after 24 hrs by liquid scintillation counting; type: ADME, organism-based, Adipose tissue
Procedure, shortened: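 Male F344/DuCrlCrlj rats (bought at 7 weeks, acclimatized 5–6 days; 159–167 g; n = 3 per time point) received a single oral dose of [14C]CS-1036 at 5 mg/kg. White adipose tissue was collected after abdominal aortic bleeding at 1, 4, 8, 24, 72, 168 or 336 h. Samples were counted by LSC with external-standard efficiency correction. Results were converted to ng equivalents per g from specific activity and sample weight.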

Stomach = assay: Drug uptake in albino F344/DuCrlCrlj rat stomach assessed as ng equivalent of CS-1036 at 5 mg/kg, po after 1 hr by liquid scintillation counting; type: ADME, organism-based
Cerebrum [23] = assay: Drug uptake in albino F344/DuCrlCrlj rat cerebrum at 5 mg/kg, po after 8 hrs by liquid scintillation counting; type: ADME, organism-based; procedure, shortened: as §1
Large intestine [24] = assay: Drug uptake in albino F344/DuCrlCrlj rat large intestine at 5 mg/kg, po after 4 hrs by liquid scintillation counting; type: ADME, organism-based
[25] = Drug uptake in albino F344/DuCrlCrlj rat trachea assessed as ng equivalent of CS-1036 at 5 mg/kg, po after 4 hrs by liquid scintillation counting; type: ADME, organism-based
[26] = Drug uptake in albino F344/DuCrlCrlj rat mandibular gland assessed as ng equivalent of CS-1036 at 5 mg/kg, po after 4 hrs by liquid scintillation counting; type: ADME, organism-based

Radiolabel recovery (Plasma [1]): 1.65 ngequiv/ml
Radiolabel recovery (Plasma [2]): 8 ngequiv/ml
Radiolabel recovery (Pancreas [3]): 5.8 ngequiv/g
Radiolabel recovery (Aorta): 35.8 ngequiv/g
Radiolabel recovery [4]: 3.2 ngequiv/g
Radiolabel recovery (Kidney [5]): 4.9 ngequiv/g
Radiolabel recovery (Adrenal gland [6]): 30.3 ngequiv/g
Radiolabel recovery (Large intestine [7]): 6.02 ngequiv/g
Radiolabel recovery [8]: 17.4 ngequiv/g
Radiolabel recovery [9]: 34.9 ngequiv/g
Radiolabel recovery (Blood): 6.6 ngequiv/ml
Radiolabel recovery (Cerebrum [10]): 12.2 ngequiv/g
Radiolabel recovery (Pancreas [11]): 102 ngequiv/g
Radiolabel recovery (Liver [12]): 446 ngequiv/g
Radiolabel recovery (Harderian gland [13]): 55.9 ngequiv/g
Radiolabel recovery [14]: 37.8 ngequiv/g
Radiolabel recovery (Kidney [15]): 29.7 ngequiv/g
Radiolabel recovery [16]: 5.5 ngequiv/g
Radiolabel recovery (Liver [17]): 276 ngequiv/g
Radiolabel recovery (Kidney [18]): 77.9 ngequiv/g
Radiolabel recovery (Pancreas [19]): 71 ngequiv/g
Radiolabel recovery (Small intestine): 5.5 ngequiv/g
Radiolabel recovery (Harderian gland [20]): 30.2 ngequiv/g
Radiolabel recovery (Adrenal gland [21]): 78.9 ngequiv/g
Radiolabel recovery (Heart): 7 ngequiv/g
Radiolabel recovery (Thymus): 43.4 ngequiv/g
Radiolabel recovery [22]: 21 ngequiv/g
Radiolabel recovery (Stomach): 640 ngequiv/g
Radiolabel recovery (Cerebrum [23]): 9.08 ngequiv/g
Radiolabel recovery (Large intestine [24]): 5930 ngequiv/g
Radiolabel recovery [25]: 10.4 ngequiv/g
Radiolabel recovery [26]: 9.2 ngequiv/g
Compound: C[C@H]1O[C@@H](O[C@H]2[C@H](O)[C@@H](O)[C@@H](O[14C@H]3[14C@H](O)[14CH2]N[14C@@H]3[14CH2]O)O[C@@H]2CO)[C@H](O)[C@@H](O)[C@@H]1O
